ChEMBL document CHEMBL1123540, “Potential antitumor agents. 45. Synthesis, DNA-binding interaction, and biological activity of triacridine derivatives” (J Med Chem, 1986)
Values joined by “and” are separate entries in the source; they are usually repeats but may differ in a detail not shown here. Equal values may be shown once.

Experiments:
[1] = In vitro inhibition of Escherichia coli DNA-dependent RNA polymerase using both calf thymus and phage T7 DNA template
Outline: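 E. coli RNA polymerase (0.65 μg) added to template DNA (2.5 μg; calf thymus or phage T7) plus drug. TCA-pyrophosphate precipitates counted by scintillation; IC50 from inhibition curves, mean of 2–4 determinations.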

[2] = system: Nucleic Acid; assay: Inhibitory concentration against ethidium bromide binding to DNA [poly(dA-dT)]; type: nucleic-acid assay
Outline: (§1)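 C50 is the micromolar drug concentration displacing 50% of ethidium bromide already bound to DNA, read by fluorescence. It is used as a comparative measure of DNA binding.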

[3] = system: Nucleic Acid; assay: Inhibitory concentration against ethidium bromide binding to DNA [poly(dG-dC)]; type: nucleic-acid assay; outline: as §1
[4] = system: L1210; assay: Concentration of compound required to inhibit growth of L1210 leukemia cells in culture by 50%; type: functional, cell-based; conditions: Mus musculus
Outline: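 L1210 leukemia cells grown in culture with continuous drug exposure for 70 h; IC50 in nanomolar, drug concentration giving 50% growth inhibition.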

[5] = system: P388; assay: Optimal dose administered ip as a solution in 0.1 mL of 30% v/v ethanol-water after intraperitoneal inoculation of 10e6 P388 leukemia cells.; type: functional, Mus musculus
Outline: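 P388 leukemia cells (10^6) inoculated ip. Drug given ip in 30% v/v ethanol-water on days 1, 5 and 9, in mg/kg per day. The optimal dose is the one giving the best increase in lifespan over untreated tumor-bearing controls; >20% counted significant.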

[6] = system: P388; assay: Percentage increase in life span (ILS) of compound treated tumor-bearing animals compared to tumor-bearing controls when treated at the optimal dose.; type: functional, Mus musculus
Outline: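 P388 leukemia: 10^6 cells inoculated intraperitoneally; drug given i.p. in 30% v/v ethanol-water on days 1, 5 and 9. Dose is in mg/kg per day. ILS is the percent increase in lifespan over untreated tumor-bearing controls at the optimal dose. Values above 20% count as significant.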

**Q.** What does the source list for `Cl.O=C(CCCC(=O)NCCNc1c2ccccc2nc2ccccc12)NCCNc1c2ccccc2nc2ccccc12`?
**A.** IC50 [1]: 9.2 µM and 6.7 µM; C50 [2]: 0.3 µM; C50 [3]: 0.29 µM; IC50 [4]: 3.08 µM; Optimal dose [5]: 30 mg/kg/day

**Q.** Which IC50 [1] does the source give for `Cl.O=C(CC(CC(=O)NCCCCCCNc1c2ccccc2nc2ccccc12)Nc1c2ccccc2nc2ccccc12)NCCCCCCNc1c2ccccc2nc2ccccc12` here?
**A.** 4.1 µM and 4 µM

**Q.** What about the C50 [2] of the same compound?
**A.** 0.11 µM

**Q.** And the C50 [3]?
**A.** 0.11 µM

**Q.** What about the IC50 [4] of the same compound?
**A.** 0.35 µM

**Q.** What about the Optimal dose [5] of the same compound?
**A.** 20 mg/kg/day

**Q.** What about the ILS [6] of the same compound?
**A.** 21%

**Q.** With `Cl.O=C(CCCC(=O)NCCCCCCNc1c2ccccc2nc2ccccc12)NCCCCCCNc1c2ccccc2nc2ccccc12` as the compound, how does the IC50 [1] read?
**A.** 4.9 µM and 4.7 µM

**Q.** What about the C50 [2] of the same compound?
**A.** 0.22 µM

**Q.** What about the C50 [3] of the same compound?
**A.** 0.33 µM

**Q.** And the IC50 [4]?
**A.** 0.25 µM

**Q.** What about the Optimal dose [5] of the same compound?
**A.** 45 mg/kg/day

**Q.** Which results are given for `Cl.O=C(CCCC(=O)NCCCCNc1c2ccccc2nc2ccccc12)NCCCCNc1c2ccccc2nc2ccccc12`?
**A.** IC50 [1]: 4.6 µM and 4.1 µM; C50 [2]: 0.28 µM; C50 [3]: 0.13 µM; IC50 [4]: 0.24 µM; Optimal dose [5]: 20 mg/kg/day; ILS [6]: 30%

**Q.** With `Cl.O=C(CCCC(=O)NCCCCCNc1c2ccccc2nc2ccccc12)NCCCCCNc1c2ccccc2nc2ccccc12` as the compound, how does the IC50 [1] read?
**A.** 5.2 µM and 4.2 µM

**Q.** What about the C50 [2] of the same compound?
**A.** 0.28 µM

**Q.** And the C50 [3]?
**A.** 0.24 µM

**Q.** What about the IC50 [4] of the same compound?
**A.** 0.17 µM

**Q.** And the Optimal dose [5]?
**A.** 20 mg/kg/day

**Q.** What about the ILS [6] of the same compound?
**A.** 33%

**Q.** With `Cl.O=C(CC(CC(=O)NCCNc1c2ccccc2nc2ccccc12)Nc1c2ccccc2nc2ccccc12)NCCNc1c2ccccc2nc2ccccc12` as the compound, how does the IC50 [1] read?
**A.** 30.3 µM and 30 µM

**Q.** And the C50 [2]?
**A.** 0.43 µM

**Q.** And the C50 [3]?
**A.** 0.38 µM

**Q.** And the IC50 [4]?
**A.** 5.9 µM

**Q.** And the Optimal dose [5]?
**A.** 3.9 mg/kg/day

**Q.** Which results are given for `Cl.O=C(CCCC(=O)NCCCNc1c2ccccc2nc2ccccc12)NCCCNc1c2ccccc2nc2ccccc12`?
**A.** IC50 [1]: 7.5 µM and 6.2 µM; IC50 [4]: 0.35 µM; Optimal dose [5]: 13.3 mg/kg/day

**Q.** With `Cl.O=C(CC(CC(=O)NCCCCCNc1c2ccccc2nc2ccccc12)Nc1c2ccccc2nc2ccccc12)NCCCCCNc1c2ccccc2nc2ccccc12` as the compound, how does the IC50 [1] read?
**A.** 4.1 µM and 4.5 µM

**Q.** And the C50 [2]?
**A.** 0.35 µM

**Q.** And the C50 [3]?
**A.** 0.25 µM

**Q.** And the IC50 [4]?
**A.** 0.58 µM

**Q.** What about the Optimal dose [5] of the same compound?
**A.** 8.9 mg/kg/day

**Q.** What about the ILS [6] of the same compound?
**A.** 21%

**Q.** Which results are given for `Cl.O=C(CCCC(=O)NCCCCCCCNc1c2ccccc2nc2ccccc12)NCCCCCCCNc1c2ccccc2nc2ccccc12`?
**A.** IC50 [1]: 6.2 µM and 4.5 µM; C50 [2]: 0.15 µM; C50 [3]: 0.23 µM; IC50 [4]: 0.96 µM; Optimal dose [5]: 30 mg/kg/day

**Q.** With `NC(CC(=O)NCCCNc1c2ccccc2nc2ccccc12)CC(=O)NCCCNc1c2ccccc2nc2ccccc12` as the compound, how does the IC50 [1] read?
**A.** 4.2 µM and 3.1 µM

**Q.** And the C50 [2]?
**A.** 0.09 µM

**Q.** What about the C50 [3] of the same compound?
**A.** 0.21 µM

**Q.** What about the IC50 [4] of the same compound?
**A.** 0.47 µM

**Q.** Which results are given for `Cl.O=C(CC(CC(=O)NCCCCCCCNc1c2ccccc2nc2ccccc12)Nc1c2ccccc2nc2ccccc12)NCCCCCCCNc1c2ccccc2nc2ccccc12`?
**A.** IC50 [1]: 4.6 µM and 3.7 µM; C50 [2]: 0.1 µM; C50 [3]: 0.14 µM; IC50 [4]: 0.59 µM; Optimal dose [5]: 20 mg/kg/day

**Q.** Which IC50 [1] does the source give for `Cl.O=C(CC(CC(=O)NCCCCNc1c2ccccc2nc2ccccc12)Nc1c2ccccc2nc2ccccc12)NCCCCNc1c2ccccc2nc2ccccc12` here?
**A.** 5.9 µM and 5.4 µM

**Q.** What about the C50 [2] of the same compound?
**A.** 0.08 µM

**Q.** And the C50 [3]?
**A.** 0.13 µM

**Q.** What about the IC50 [4] of the same compound?
**A.** 2.3 µM

**Q.** And the Optimal dose [5]?
**A.** 8.9 mg/kg/day

**Q.** For `Cl.O=C(CC(CC(=O)NCCCNc1c2ccccc2nc2ccccc12)Nc1c2ccccc2nc2ccccc12)NCCCNc1c2ccccc2nc2ccccc12`, which IC50 [1] is on record?
**A.** 13.2 µM and 12.8 µM

**Q.** And the C50 [2]?
**A.** 0.1 µM

**Q.** What about the C50 [3] of the same compound?
**A.** 0.19 µM

**Q.** What about the IC50 [4] of the same compound?
**A.** 0.8 µM

**Q.** What about the Optimal dose [5] of the same compound?
**A.** 8.9 mg/kg/day
